pEC50, pKi: −log10 of the molar value.
Columns and labels:
[1] = molecular target: T1, Retinoic acid receptor RXR-alpha (Homo sapiens, UniProt P19793); assay: Transactivation of RXRalpha in CV1 cells by cotransfection assay; type: functional, cell-based, CV-1; conditions: for pEC50: read-out: EC50; for EC50: cv-1
T1 sequence (P19793 whole entry): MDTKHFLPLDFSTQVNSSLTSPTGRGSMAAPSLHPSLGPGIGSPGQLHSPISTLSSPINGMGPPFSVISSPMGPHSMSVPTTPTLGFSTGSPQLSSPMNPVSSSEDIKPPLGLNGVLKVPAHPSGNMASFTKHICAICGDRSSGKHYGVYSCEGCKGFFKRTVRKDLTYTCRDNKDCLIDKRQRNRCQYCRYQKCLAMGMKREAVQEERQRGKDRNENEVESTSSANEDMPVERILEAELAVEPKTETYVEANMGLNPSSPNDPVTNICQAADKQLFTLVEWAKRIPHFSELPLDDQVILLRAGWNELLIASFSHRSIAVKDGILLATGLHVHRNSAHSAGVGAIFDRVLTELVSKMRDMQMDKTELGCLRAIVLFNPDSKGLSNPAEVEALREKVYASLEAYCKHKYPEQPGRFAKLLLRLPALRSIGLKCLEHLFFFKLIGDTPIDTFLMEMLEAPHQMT
Summary of the method: (§1)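 EC50 taken from a full dose–response curve. Retinoid activity was normalized to the response to ATRA (all-trans retinoic acid). Potency (EC50) is the retinoid concentration that gives 50% of the maximal observed response.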

[2] = molecular target: T2, Retinoic acid receptor RXR-gamma (Homo sapiens, UniProt P48443); assay: Transactivation of RXRgamma in CV1 cells by cotransfection assay; type: functional, cell-based, CV-1; conditions: for pEC50: read-out: EC50; for EC50: cv-1; summary of the method: as §1
T2 sequence (P48443 whole entry): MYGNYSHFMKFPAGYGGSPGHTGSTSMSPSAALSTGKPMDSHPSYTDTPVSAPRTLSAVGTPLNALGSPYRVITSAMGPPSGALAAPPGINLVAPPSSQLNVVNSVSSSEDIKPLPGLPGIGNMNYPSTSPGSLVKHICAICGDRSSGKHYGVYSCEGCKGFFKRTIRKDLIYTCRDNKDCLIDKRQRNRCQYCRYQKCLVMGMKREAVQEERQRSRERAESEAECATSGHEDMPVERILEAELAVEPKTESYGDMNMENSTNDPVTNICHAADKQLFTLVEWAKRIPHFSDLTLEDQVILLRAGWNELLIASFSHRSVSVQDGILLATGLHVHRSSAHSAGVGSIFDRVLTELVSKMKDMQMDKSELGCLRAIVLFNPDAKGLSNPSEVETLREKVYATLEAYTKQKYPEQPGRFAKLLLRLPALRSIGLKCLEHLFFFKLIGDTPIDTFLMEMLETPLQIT

[3] = molecular target: T3, Retinoic acid receptor RXR-beta (Homo sapiens, UniProt P28702); assay: Binding affinity to RXRbeta; conditions: for pKi: read-out: Ki
T3 sequence (P28702 whole entry): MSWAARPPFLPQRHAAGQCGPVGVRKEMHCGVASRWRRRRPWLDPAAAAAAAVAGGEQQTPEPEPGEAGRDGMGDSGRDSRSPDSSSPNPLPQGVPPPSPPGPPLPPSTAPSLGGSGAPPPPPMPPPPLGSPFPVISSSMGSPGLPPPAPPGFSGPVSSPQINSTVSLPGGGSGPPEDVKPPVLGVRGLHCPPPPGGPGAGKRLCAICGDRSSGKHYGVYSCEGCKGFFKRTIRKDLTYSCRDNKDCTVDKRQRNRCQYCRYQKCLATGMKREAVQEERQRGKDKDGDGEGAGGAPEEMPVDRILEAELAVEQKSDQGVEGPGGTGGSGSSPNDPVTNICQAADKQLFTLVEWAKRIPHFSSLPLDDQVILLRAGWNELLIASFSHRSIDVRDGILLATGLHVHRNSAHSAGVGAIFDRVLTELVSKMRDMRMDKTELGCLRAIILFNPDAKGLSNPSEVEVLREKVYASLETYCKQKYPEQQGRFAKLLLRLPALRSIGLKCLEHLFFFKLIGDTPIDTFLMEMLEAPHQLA

[4] = molecular target: T1, Retinoic acid receptor RXR-alpha; assay: Binding affinity to RXRalpha; conditions: for pKi: read-out: Ki
[5] = molecular target: T2, Retinoic acid receptor RXR-gamma; assay: Binding affinity to RXRgamma; conditions: for pKi: read-out: Ki
[6] = molecular target: T3, Retinoic acid receptor RXR-beta; assay: Transactivation of RXRbeta in CV1 cells by cotransfection assay; type: functional, cell-based, CV-1; conditions: for pEC50: read-out: EC50; for EC50: cv-1; summary of the method: as §1

| Compound | pEC50 [1] | pEC50 [2] | pKi [3] | pKi [4] | pKi [5] | pEC50 [6] | EC50 [2] | EC50 [1] | EC50 [6] | Ki [3] | Ki [4] | Ki [5] |
| --- | --- | --- | --- | --- | --- | --- | --- | --- | --- | --- | --- | --- |
| CCCCN(C/C=C/C(C)=C/C(=O)O)c1cc(C(C)(C)C)cc2c1CCC2(C)C | 7.28 | 7.30 | 7.22 | 7.68 | 7.51 | 7.28 |  |  |  |  |  |  |
| CCCN(C/C=C/C(C)=C/C(=O)O)c1cc2c(cc1OC)C(C)(C)CCC2(C)C | 6.40 |  | 6.14 | 6.59 | 6.24 | 6.77 | Not Active |  |  |  |  |  |
| CC(C)=CCN(C/C=C/C(C)=C/C(=O)O)c1cc(C(C)(C)C)cc2c1CCC2(C)C |  |  | 6.49 | 6.60 | 6.51 |  | Not Active | Not Active | Not Active |  |  |  |
| CC(/C=C/C(=O)N(Cc1ccccc1)c1cc(C(C)(C)C)cc(C(C)(C)C)c1)=C\C(=O)O |  |  |  |  |  |  | Not Active | Not Active | Not Active | Not Active | Not Active | Not Active |
| CCCN(C/C=C/C(C)=C/C(=O)O)c1cc2c(cc1C)C(C)(C)CCC2(C)C | 6.64 | 6.65 | 6.79 | 7.74 | 6.68 | 6.67 |  |  |  |  |  |  |
| CCCN(C/C=C/C(C)=C/C(=O)O)c1ccc2c(c1)C(C)(C)CCC2(C)C | 6.82 | 6.77 | 7.14 | 7.33 | 6.96 | 6.69 |  |  |  |  |  |  |
| CCN(C/C=C/C(C)=C/C(=O)O)c1cc(C(C)(C)C)cc(C(C)(C)C)c1 | 6.66 | 6.64 | 7.62 | 7.51 | 7.46 | 6.63 |  |  |  |  |  |  |
| CC(/C=C/CN(c1cc(C(C)(C)C)cc2c1CCC2(C)C)C(C)C)=C\C(=O)O | 6.60 | 6.58 | 6.52 | 7.17 | 6.92 | 6.67 |  |  |  |  |  |  |
| CCCCCCCCN(C/C=C/C(C)=C/C(=O)O)c1cc(C(C)(C)C)cc(C(C)(C)C)c1 |  | 7.46 | 6.90 | 6.91 | 6.66 |  |  | Not Active | Not Active |  |  |  |
| CCCN(C(=O)/C=C/C(C)=C/C(=O)O)c1cc(C(C)(C)C)cc(C(C)(C)C)c1 | 6.00 | 6.17 | 6.22 | 6.19 | 6.52 | 6.82 |  |  |  |  |  |  |
| CC(/C=C/CN(C)c1cc(C(C)(C)C)cc(C(C)(C)C)c1)=C\C(=O)O | 6.42 | 6.49 | 7.06 | 7.43 | 6.88 | 7.02 |  |  |  |  |  |  |
| CCCN(C/C=C/C(C)=C/C(=O)O)c1cc(C(C)(C)C)cc2c1CCC2(C)C | 7.66 | 7.72 | 7.92 | 8.10 | 8.00 | 7.68 |  |  |  |  |  |  |
| CC(/C=C/CNc1cc(C(C)(C)C)cc(C(C)(C)C)c1)=C\C(=O)O |  |  |  | 6.28 |  |  | Not Active | Not Active | Not Active | Not Active |  | Not Active |
| CC(/C=C/[C@H]1CCCN1c1ccc2c(c1)C(C)(C)CCC2(C)C)=C\C(=O)O |  | 5.90 | 6.73 | 6.99 | 6.69 | 5.89 |  | Not Active |  |  |  |  |
| CC(/C=C/CN(Cc1ccccc1)c1cc(C(C)(C)C)cc(C(C)(C)C)c1)=C\C(=O)O |  |  | 6.62 | 6.92 | 6.68 |  | Not Active | Not Active | Not Active |  |  |  |
| CC(/C=C/CN(CC1CC1)c1cc(C(C)(C)C)cc2c1CCC2(C)C)=C\C(=O)O | 6.91 | 7.00 | 6.98 | 7.20 | 6.82 | 7.01 |  |  |  |  |  |  |
| CCN(C/C=C/C(C)=C/C(=O)O)c1ccc2c(c1)C(C)(C)CCC2(C)C | 6.67 | 6.89 | 6.73 | 6.99 | 6.79 | 6.62 |  |  |  |  |  |  |
| CC(/C=C/[C@@H]1CCCN1c1ccc2c(c1)C(C)(C)CCC2(C)C)=C\C(=O)O | 6.75 | 6.83 | 7.20 | 7.68 | 7.00 | 6.79 |  |  |  |  |  |  |
| CCCN(C/C=C/C(C)=C/C(=O)O)c1cc(C(C)(C)C)cc(C(C)(C)C)c1 | 7.00 | 7.20 | 7.47 | 7.77 | 7.42 | 7.16 |  |  |  |  |  |  |
| CC(/C=C/C(=O)Nc1cc(C(C)(C)C)cc(C(C)(C)C)c1)=C\C(=O)O |  |  |  |  |  |  | Not Active | Not Active | Not Active | Not Active | Not Active | Not Active |
| CCN(C/C=C/C(C)=C/C(=O)O)c1cc2c(cc1C)C(C)(C)CCC2(C)C | 7.19 | 6.90 | 6.82 | 7.38 | 7.00 | 6.93 |  |  |  |  |  |  |
